Data taken from PMC10498798 (Mycobiology, 2023).
Values after ≈ are worked out from the molar mass of the structure shown. “Also recorded” adds a separate entry of the source. Where two headings read alike, the source gives them in different places.

Assays:
[1] = system: Hep-G2 (Human hepatocellular carcinoma); assay: MTT cytotoxic assay, Hep-G2; format: cell-based; details: for IC50: Homo sapiens, HepG2, 36 h, read-out: IC50 Hep-G2
[2] = system: A549 (Human lung carcinoma); assay: MTT cytotoxic assay, A549; format: cell-based; details: for IC50: Homo sapiens, A549, 36 h, read-out: IC50 A549
[3] = system: MCF-7 (Human breast adenocarcinoma); assay: MTT cytotoxic assay, MCF-7; format: cell-based; details: for IC50: Homo sapiens, MCF7, 36 h, read-out: IC50 MCF-7
[4] = system: Vero cells (monkey kidney epithelial cells); assay: MTT cytotoxic assay, Vero cells; format: cell-based; details: for IC50: Primates, Vero; for IC50 Vero: MTT
[5] = system: NO production in LPS-stimulated RAW 264.7 macrophages; assay: Nitrite; format: cell-based, murine
Procedure, shortened: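 RAW 264.7 cells were seeded at 2x10^5 per well and grown to about 70% confluence, then serum-starved in 1% FBS medium. Test compound was given at non-cytotoxic concentrations for 24 h at 37 °C, then cells were stimulated with 1 µg/mL LPS for 24 h. Supernatant nitrite was measured with Griess reagent (30 °C, 20 min) at 550 nm against a sodium nitrite standard curve. Runs were in triplicate, and IC50 came from inhibition-concentration plots.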

[6] = system: RAW 264.7 macrophages; assay: MTT cell viability of RAW 264.7 macrophages; format: cell-based, murine
Procedure, shortened: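 RAW 264.7 cells were kept in DMEM with 10% FBS and penicillin/streptomycin at 37 °C, 5% CO2. Exponential-phase cells (5x10^4 per well) were exposed to serially diluted test compound (50-25-12.5-6.25 µg/mL) plus 1 µg/mL LPS for 36 h. MTT (0.5 mg/mL) was then added for 4 h at 37 °C. Formazan was dissolved in DMSO and read at 570 nm. Runs were in triplicate.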

[7] = target: T1, porcine pancreatic lipase (Type II) (Sus scrofa, UniProt P00591); assay: Lipase inhibitory assay; format: biochemical; details: for inhibition at 500 µg/mL / inhibition at 125 µg/mL / inhibition at 250 µg/mL: read-out: Enzyme inhibition (pancreatic lipase)
T1 sequence (P00591 1-450): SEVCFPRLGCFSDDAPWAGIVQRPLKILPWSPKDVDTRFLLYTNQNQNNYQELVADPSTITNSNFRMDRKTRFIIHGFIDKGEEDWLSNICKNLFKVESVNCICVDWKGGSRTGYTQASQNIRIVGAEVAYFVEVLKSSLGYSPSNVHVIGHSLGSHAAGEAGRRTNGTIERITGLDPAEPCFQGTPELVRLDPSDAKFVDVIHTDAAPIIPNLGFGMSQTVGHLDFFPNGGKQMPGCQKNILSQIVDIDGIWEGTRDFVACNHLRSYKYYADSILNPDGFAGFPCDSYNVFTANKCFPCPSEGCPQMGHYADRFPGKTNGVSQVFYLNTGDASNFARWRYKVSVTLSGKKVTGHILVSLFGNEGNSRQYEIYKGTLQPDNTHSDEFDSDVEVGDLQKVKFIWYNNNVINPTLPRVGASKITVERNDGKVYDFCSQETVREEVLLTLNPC
Procedure, shortened: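 Porcine pancreatic lipase (Type II, 0.1 mg) was mixed with 6.66 μM p-nitrophenyl palmitate in ethanol/acetonitrile (2:1, v/v) and test compound in 0.061 M Tris-HCl, pH 8.5. The mixture was incubated at 37 °C for 25 min, stopped with ethanol, and substrate hydrolysis read at 405 nm. Runs were in triplicate. IC50 was estimated from inhibition-versus-concentration plots.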

[8] = system: α-glucosidase from Saccharomyces cerevisiae; assay: Alpha-glucosidase inhibitory assay; format: biochemical; details: for α-glucosidase inhibition rate: concentration of 400 µg/mL; for IC50: read-out: IC50 α-glucosidase, µM equivalent, converted from µg/mL
[9] = 36 h, read-out: IC50 Vero, MTT, 36 h
[10] = Mus musculus, RAW264.7, read-out: NO inhibition
[11] = read-out: IC50 Vero, μM equivalent, converted from µg/mL

Cc1c2ccncc2c(C)c2c1[nH]c1ccccc12 [Ellipticine, reference compound]
IC50 [1]: 1.26 µg/mL (≈ 5.12 µM) | IC50 [2]: 1.38 µg/mL (≈ 5.6 µM) | IC50 [3]: 2.69 µg/mL (≈ 10.9 µM) | IC50 [4, 9]: 8.61 µg/mL

CC(C)[C@@H](C)/C=C/[C@@H](C)[C@H]1CC[C@H]2C3=C[C@@H](O)[C@@]4(O)C[C@@H](O)CC[C@]4(C)[C@H]3CC[C@]12C [Compound (1), cerevisterol]
IC50 [1]: > 50 µg/mL | IC50 Hep-G2 ([1]; MTT, 36 h): no significant effect; also recorded: did not show any cytotoxicity | IC50 [2]: > 50 µg/mL | IC50 A549 ([2]; MTT, 36 h): no significant effect; also recorded: did not show any cytotoxicity | IC50 [3]: > 50 µg/mL | IC50 MCF-7 ([3]; MTT, 36 h): no significant effect; also recorded: did not show any cytotoxicity | IC50 Vero ([4]; 36 h): did not show any cytotoxicity | IC50 [4, 9]: > 50 µg/mL | inhibition at 1 µg/mL [5, 10]: 14.4 ± 1.5% | inhibition at 5 µg/mL [5, 10]: 30.9 ± 1.04% | inhibition at 25 µg/mL [5, 10]: 48.8 ± 1.43% | inhibition at 50 µg/mL [5, 10]: 54.2 ± 1.27% | Cell survival ([6]; test concentration 1 µg/mL): 98.05 ± 0.67% | Cell survival ([6]; test concentration 5 µg/mL): 97.69 ± 1.20% | Cell survival ([6]; test concentration 25 µg/mL): 96.78 ± 0.63% | Cell survival ([6]; test concentration 50 µg/mL): 98.40 ± 1.73% | inhibition at 500 µg/mL [7]: 0% | α-glucosidase inhibition rate [8]: 12.69 ± 1.06%

CC(C)[C@@H](C)/C=C/[C@@H](C)[C@H]1CCC2=C3C=C[C@@]4(O)C[C@@H](O)CC[C@]4(C)[C@H]3CC[C@@]21C [Compound (3), (3β,5α,22E)-ergosta-6,8(14),22-triene-3,5-diol]
IC50 [1]: 2.89 µg/mL (≈ 7 µM) | IC50 [2]: 18.5 µg/mL (≈ 44.9 µM) | IC50 [3]: 16.5 µg/mL (≈ 39.9 µM) | IC50 Vero ([4]; 36 h): 18.40 µg/mL (≈ 44.6 µM) | IC50 [4, 9]: 10.4 µg/mL | IC50 [4, 11]: 24.2 µM | inhibition at 1 µg/mL [5, 10]: 32.8 ± 0.73% | inhibition at 5 µg/mL [5, 10]: 55.2 ± 1.2% | inhibition at 25 µg/mL [5, 10]: 71.4 ± 1.38% | Cell survival ([6]; test concentration 1 µg/mL): 93.19 ± 0.49% | Cell survival ([6]; test concentration 5 µg/mL): 93.86 ± 1.33% | Cell survival ([6]; test concentration 25 µg/mL): 82.31 ± 0.78% | Cell survival ([6]; test concentration 50 µg/mL): 1.70 ± 0.27% | IC50 [7]: > 1210 µM | inhibition at 125 µg/mL [7]: 1.29 ± 1.11% | inhibition at 250 µg/mL [7]: 12.1 ± 0.95% | inhibition at 500 µg/mL [7]: 23.8 ± 2.31% | IC50 α-glucosidase [8]: 25.81 µg/mL (≈ 62.5 µM) | α-glucosidase inhibition rate [8]: greater than 50% | IC50 [8]: 60 µM

COc1cc(O)cc(O)c1C(=O)/C=C/c1ccccc1 [Cardamonin, reference compound]
NO half-maximal inhibitory concentration (IC50) ([5]; LPS-stimulated RAW 264.7): 0.62 µg/mL | NO inhibition ([5]; test concentration 0.81 µg/mL (3 µM), LPS 1 µg/mL): 86.93 ± 0.96% | Cell survival ([6]; test concentration 0.81 µg/mL (3 µM)): 71.80 ± 0.51%

CC(C)[C@@H](C)/C=C/[C@@H](C)[C@H]1CC[C@@H]2[C@]1(C)CC[C@H]1[C@]23C=C[C@]2(C[C@@H](O)CC[C@]12C)OO3 [Compound (2), ergosterol peroxide]
IC50 [1]: 16.2 µg/mL (≈ 37.8 µM) | IC50 [2]: 22.5 µg/mL (≈ 52.4 µM) | IC50 [3]: 27.1 µg/mL (≈ 63.2 µM) | IC50 Vero ([4]; 36 h): 14.93 µg/mL (≈ 34.8 µM) | IC50 [4, 11]: 11.5 µM | inhibition at 1 µg/mL [5, 10]: 28 ± 0.84% | inhibition at 5 µg/mL [5, 10]: 56.7 ± 1.29% | inhibition at 25 µg/mL [5, 10]: 81.4 ± 1.35% | Cell survival ([6]; test concentration 1 µg/mL): 98.08 ± 1.26% | Cell survival ([6]; test concentration 5 µg/mL): 83.99 ± 1.05% | Cell survival ([6]; test concentration 25 µg/mL): 60.87 ± 2.21% | Cell survival ([6]; test concentration 50 µg/mL): 2.18 ± 0.68% | IC50 [7]: > 1170 µM | inhibition at 125 µg/mL [7]: 2.54 ± 1.6% | inhibition at 250 µg/mL [7]: 11.7 ± 2.13% | inhibition at 500 µg/mL [7]: 25.9 ± 1.24% | IC50 α-glucosidase [8]: 21.89 µg/mL (≈ 51.1 µM) | α-glucosidase inhibition rate [8]: greater than 50% | IC50 [8]: 51.1 µM
